Screening data from PubChem BioAssay.
Most compounds without a hit are left out; they make up all but 0.79% or so of the library.
mIAP act: mouse IAP activation. muIAP, CDP-Star luminescence, 30 min; hits give high values; 1 = vehicle-only enzyme signal, 0 = enzyme-free wells. activation factor at 10 µM. actives 0.24% (n = 330,000). AID 2805;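 active = activation factor of at least 2 at 20 µM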
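System: mouse IAP enzyme. Reagent: CDP-Star chemiluminescent phosphatase substrate. Benchmarks: DMSO wells, no-enzyme wells. Times: 30 min enzyme-substrate-compound incubation at room temperature. Detection: luminescence from enzymatic CDP-Star hydrolysis. Doses: test compounds delivered from DMSO solution.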
mIAP block: mouse IAP inhibition | purified mouse IAP, CDP-Star luminescence, 30 min | inhibition, % at 10 µM | actives 0.2% (n = 330,000);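 active = inhibition of at least 40% at 10 µM in the primary screen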
bIAP activator: increases bovine intestinal alkaline phosphatase activity; actives 0.17% (n = 200,000); AID 1016; purified bovine IAP, CDP-star luminescence, 30 min; hits give high values; fold of DMSO-control signal, blank-subtracted; activation factor at 20 µM;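 active = activation factor of 2 or more at 20 µM, a signal rise over negative controls twice the positive control's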
hIAP activ: increases human intestinal alkaline phosphatase activity | P09923 | purified human IAP, CDP-Star luminescence, 30 min; hits give high values; 1 = vehicle-only enzyme, 0 = enzyme-free background | activation factor at 10 µM | actives 0.16% (n = 330,000);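 active = activation factor of the enzyme at least 2-fold when tested at 20 µM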
hIAP block: blocks human intestinal alkaline phosphatase. P09923. purified IAP, CDP-Star luminescence, 30 min. inhibition, % at 10 µM. actives 0.12% (n = 330,000). AID 2544;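 active = inhibition reaching a set limit with compound at 10 µM in the primary screen, cut at about 35% in these data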
bIAP inhibitor: intestinal alkaline phosphatase (bovine) inhibition; inhibition, % at 20 µM; purified bovine IAP, CDP-star luminescence, 30 min; 190,000 tested, under 10 active; AID 1019;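 active = over 50% inhibition of intestinal alkaline phosphatase at 20 µM in the single-dose screen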
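Assay system: bovine IAP enzyme; medium: DEA buffer 100 mM, pH 9.8, with MgCl2 1.0 mM, ZnCl2 0.02 mM; doses: 20 µM single dose; incubation: enzyme reaction for 30 min at room temperature; detection: CDP-star luminescence signal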
mIAP inh confirm: mouse IAP inhibition confirmation. purified mouse IAP, CDP-Star luminescence, 30 min. actives 4.7% (n = 11,000). shares compounds with mIAP block. inhibition, % at 10 µM;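 active = inhibition of at least 40% at 10 µM in either of the two replicates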
A number is an active result; i = inactive; nt = not tested or not shown.

SMILES	mIAP act	mIAP block	bIAP activator	hIAP activ	hIAP block	bIAP inhibitor	mIAP inh confirm
CC(C)CC(=O)NC(NC(=S)Nc1sc2c(c1C#N)CCCC2)C(Cl)(Cl)Cl (stereo unspecified)	i	41	i	i	i	i	41
CC(NC(=S)NC1CCCCC1)c1ccccc1 (stereo unspecified)	i	i	nt	i	i	nt	nt
O=C(CCNS(=O)(=O)c1ccc2[nH]c(=O)oc2c1)Nc1ccccc1	i	41	nt	i	i	nt	54
COCCN(C(=O)Cc1cccs1)C(C(=O)NC1CCCC1)c1ccc(OC)c(OC)c1 (stereo unspecified)	i	i	i	i	i	i	nt
CCCCN1/C(=C/c2ccc3ccccc3[n+]2CC)Sc2ccccc21	i	i	i	i	i	i	nt
CCc1ccccc1NC(=O)Nc1ccc(F)cc1	i	i	i	i	i	i	nt
CCc1ccc(NC(=O)NCC2CCN(Cc3cccc(Cl)c3)CC2)cc1	3.1	i	nt	i	i	nt	i
CCc1cc(Cn2nc(-c3ccccc3)cc2C(=O)O)on1	i	i	nt	i	i	nt	nt
CC(=O)Nc1cccc(-c2csc(N)n2)c1	i	i	i	i	i	i	nt
C[C@H]1CN([C@@H](C)CO)C(=O)c2cc(NC(=O)Nc3cccc4ccccc34)ccc2O[C@@H]1CN(C)Cc1ccc(-c2ccccc2)cc1	3.9	i	nt	i	i	nt	i
COc1ccc(C(CNC(=O)c2oc3c(Cl)cccc3c2C)N2CCCC2)cc1 (stereo unspecified)	i	i	nt	i	i	nt	nt
Cc1csc(NC(=O)CSc2sc3c(O)cc(=O)[nH]c3c2C#N)n1	i	47	nt	i	i	nt	68
